The source of these data is ChEMBL document CHEMBL1157327, “Antimicrobial dialkylresorcinols from Pseudomonas sp. Ki19” (2006).

≈ marks a conversion by molar mass, not a printed value.

Holding throughout (type): functional
In assay [1] the test system is Candida albicans. Nature of the assay: Antifungal activity against Candida albicans assessed as total inhibition of cell growth/spore germination after 24 hrs. The method in brief: (§1)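 Microtiter-plate cell growth inhibition, compounds tested up to 100 µg/mL, incubated at 37 °C for 24 h. Total inhibition was taken as full inhibition of growth. Tests run in triplicate and repeated once.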

Assay [2] concerns Staphylococcus aureus. Briefly: Antibacterial activity against Staphylococcus aureus assessed as total inhibition of cell growth/spore germination after 24 hrs. The method, boiled down: as §1
The subject of assay [3] is Candida albicans. Nature of the assay: Antifungal activity against Candida albicans assessed as detectable inhibition of growth after 24 hrs. The method, boiled down: as §1
Assay [4] has as its system Fusarium culmorum. Briefly: Antifungal activity against Fusarium culmorum assessed as total inhibition of cell growth/spore germination after 72 hrs. The method in brief:
(§2)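 Spore germination/growth inhibition was read in microtiter plates with compounds up to 100 µg/mL. Plates were incubated in darkness at 27-28 °C: D. sorokiniana 48 h, F. culmorum 72 h, A. fumigatus 96 h. Visual scores ran from 3 (full inhibition, like sterile medium) through 1 (detectable) to 0 (like untreated spore suspension). Triplicates, repeated once.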

Assay [5] concerns Fusarium culmorum. Nature of the assay: Antifungal activity against Fusarium culmorum assessed as detectable inhibition of growth after 72 hrs. The method, boiled down: as §2
Assay [6] relates to Drechslera. Nature of the assay: Antifungal activity against Drechslera sorokiniana assessed as total inhibition of cell growth/spore germination after 48 hrs. The method in brief:
as §2

Assay [7] has as its system Aspergillus fumigatus. Nature of the assay: Antifungal activity against Aspergillus fumigatus assessed as total inhibition of cell growth/spore germination after 96 hrs. The method in brief:
as §2

Assay [8] relates to Aspergillus fumigatus. Nature of the assay: Antifungal activity against Aspergillus fumigatus assessed as detectable inhibition of growth after 96 hrs. The method, boiled down: as §2
Assay [9] deals with Staphylococcus aureus. Nature of the assay: Antibacterial activity against Staphylococcus aureus assessed as detectable inhibition of growth after 24 hrs. The method in brief: as §1
For assay [10], the system named is Drechslera. Briefly: Antifungal activity against Drechslera sorokiniana assessed as detectable inhibition of growth after 48 hrs. The method, boiled down: as §2
Assay [11] concerns Pseudomonas savastanoi pv. savastanoi. Briefly: Antibacterial activity against Pseudomonas savastanoi pv. savastanoi CCM 3580 assessed as detectable inhibition of growth after 24 hrs. Particulars: CCM 3580, 24 h. The method in brief: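 Microtiter-plate bioassay of cell growth inhibition; compounds tested up to 100 µg/mL; plates incubated in darkness at 27-28 °C for 24 h; growth scored visually on a 0-3 scale (3 full inhibition like sterile-medium control, 1 detectable inhibition, 0 like untreated cell suspension); value is lowest concentration giving detectable inhibition; triplicate, repeated once.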

Take `CCCCCCC1=C(O)C(=O)C(CCCCC)=CC1=O`: the MIC in the assay with Candida albicans [1] and in the assay with Staphylococcus aureus [2] was 100 µg/mL (≈ 359 µM) in each case.

For `CCCCCCc1c(O)cc(C)cc1O`, the MIC in the assay on Candida albicans [3] came out at 50 µg/mL (≈ 240 µM); with Fusarium culmorum [4], 50 µg/mL (≈ 240 µM); with Fusarium culmorum [5] it was 10 µg/mL (≈ 48 µM); with Drechslera [6] it was 50 µg/mL (≈ 240 µM); in the assay with Aspergillus fumigatus [7], 50 µg/mL (≈ 240 µM); in the assay on Aspergillus fumigatus [8] it was 10 µg/mL (≈ 48 µM). For the same compound, the figures for the MIC in the assay with Staphylococcus aureus [2] and in the assay with Staphylococcus aureus [9] were 2 µg/mL (≈ 9.6 µM) and 1 µg/mL (≈ 4.8 µM), respectively.

For the compound `CCCCCCc1c(O)cc(CCC)cc1O`, the MIC with Fusarium culmorum [4] is 50 µg/mL (≈ 212 µM); in the assay on Candida albicans [1], 50 µg/mL (≈ 212 µM); with Fusarium culmorum [5], 10 µg/mL (≈ 42.3 µM); with Drechslera [10], 50 µg/mL (≈ 212 µM); with Aspergillus fumigatus [7], 50 µg/mL (≈ 212 µM); with Aspergillus fumigatus [8] it was 10 µg/mL (≈ 42.3 µM). Moreover, the MIC amounted to 3 µg/mL (≈ 12.7 µM) in the assay on Staphylococcus aureus [2] and 2 µg/mL (≈ 8.46 µM) with Staphylococcus aureus [9].

For `CCCCc1c(O)cc(CCC)cc1O`, the MIC in the assay with Candida albicans [3] worked out at 50 µg/mL (≈ 240 µM); in the assay on Fusarium culmorum [4] it was 50 µg/mL (≈ 240 µM); in the assay on Drechslera [10] it was 50 µg/mL (≈ 240 µM); with Aspergillus fumigatus [8], 50 µg/mL (≈ 240 µM); in the assay on Staphylococcus aureus [2] it was 5 µg/mL (≈ 24 µM).

Turning to `C[C@@H]1[C@H](O)[C@@H](C)/C=C/C=C/C=C/C=C/C=C/C=C/C=C/[C@H](O[C@@H]2O[C@H](C)[C@@H](O)[C@H](N)[C@@H]2O)C[C@@H]2O[C@](O)(C[C@@H](O)C[C@@H](O)[C@H](O)CC[C@@H](O)C[C@@H](O)CC(=O)O[C@H]1C)C[C@H](O)[C@H]2C(=O)O` [AMPHOTERICIN B], the MIC amounted to 40 µg/mL (≈ 43.3 µM) in the assay on Fusarium culmorum [4], 40 µg/mL (≈ 43.3 µM) with Candida albicans [1], 4 µg/mL (≈ 4.33 µM) in the assay on Drechslera [6] and 40 µg/mL (≈ 43.3 µM) in the assay with Aspergillus fumigatus [7].

For `C=CCOC(Cn1ccnc1)c1ccc(Cl)cc1Cl` (stereo not drawn) [ENILCONAZOLE], the MIC in the assay on Fusarium culmorum [4] worked out at 5 µg/mL (≈ 16.8 µM); in the assay on Drechslera [6], 0.1 µg/mL (≈ 0.336 µM); in the assay with Aspergillus fumigatus [7], 5 µg/mL (≈ 16.8 µM).

As to `CCCCCCc1c(O)cc(CCCCC)cc1O` [RESORSTATIN], the MIC with Candida albicans [3] worked out at 50 µg/mL (≈ 189 µM); in the assay on Fusarium culmorum [4] it was 50 µg/mL (≈ 189 µM); with Drechslera [10], 50 µg/mL (≈ 189 µM); with Aspergillus fumigatus [8] it was 50 µg/mL (≈ 189 µM); in the assay with Staphylococcus aureus [2], 7 µg/mL (≈ 26.5 µM); in assay [11], 50 µg/mL (≈ 189 µM). For the same compound, the MIC in the assay with Staphylococcus aureus [9] came to 6 µg/mL (≈ 22.7 µM).

As for `CN[C@@H]1[C@H](O[C@H]2[C@H](O[C@H]3[C@H](O)[C@@H](O)[C@H](N=C(N)N)[C@@H](O)[C@@H]3N=C(N)N)O[C@@H](C)[C@]2(O)C=O)O[C@@H](CO)[C@H](O)[C@H]1O` [STREPTOMYCIN], in the assay on Staphylococcus aureus [2], the MIC was found to be 10 µg/mL (≈ 17.2 µM).

Usually MIC stands for the lowest concentration found to suppress growth.
